From ChEMBL document CHEMBL1157029, “Synthesis, characterization and in vitro pharmacology of novel pregabalin derivatives” (Eur J Med Chem, 2010)

Species on record: Rattus norvegicus
Experiment: Inhibition of [3H]gabapentin binding to voltage gated calcium channel alpha2delta from rat cerebral cortex at 10 uM by scintillation counting
Format: tissue-based
Outline: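 Single test concentration, in duplicate. Membranes were incubated 60 min at 22 °C with 10 nM [3H]gabapentin in 10 mM Hepes/Tris pH 7.4. Nonspecific binding was defined with excess unlabelled gabapentin, and filters were counted by scintillation. Compound came from DMSO stock with a final 100-fold dilution in the well. Result given as % inhibition of control specific binding.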

Point of comparison: `CC(C)C[C@H](CN)CC(=O)N[C@H]1C(O)O[C@H](CO)[C@@H](O)[C@@H]1O` (some centres undefined), inhibition 18%. Against it:
- CC(C)C[C@H](CN)CC(=O)NCCc1c[nH]c2ccccc12 — the same, 18%
- CC(C)C[C@H](CN)CC(=O)O — higher, 92%
- CC(C)C[C@H](CN)CC(=O)N[C@@H]1O[C@H](CO)[C@@H](O)[C@H](O)[C@H]1O — lower, 17%
- CC(C)C[C@H](CN)CC(=O)N[C@H]1C(O)O[C@H](CO)[C@H](O)[C@@H]1O (some centres undefined) — lower, 9%
- CC(C)C[C@H](CN)CC(=O)N[C@@H]1C(O)O[C@H](CO)[C@@H](O)[C@@H]1O (some centres undefined) — lower, 14%
- CC(C)C[C@H](CN)CC(=O)NCCc1c[nH]c2ccc(O)cc12 — higher, 51%

Molecular target: not listed separately
Experiment: Displacement of [3H]gabapentin binding to voltage gated calcium channel alpha2delta from rat cerebral cortex by scintillation counting
Format: tissue-based
Outline: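 Membranes were incubated 60 min at 22 °C with 10 nM [3H]gabapentin ± test compound in 10 mM Hepes/Tris pH 7.4. Nonspecific binding was taken with excess unlabelled gabapentin. Filter-bound radioactivity was counted by scintillation. Compounds were diluted from DMSO stocks, 100-fold into the well. Duplicates. IC50 came from a competition curve of specific binding; gabapentin was the reference in each run.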

Work on `CC(C)C[C@H](CN)CC(=O)NCCc1c[nH]c2ccc(O)cc12` yielded an IC50 of 13 µM.

Compound `CC(C)C[C@H](CN)CC(=O)NCCc1c[nH]c2ccc(O)cc12` has a Ki of 11 µM.
